Screens from PubChem.
Sampled rows, rich in hits. Any-hit rate of the full collection: about 2.6%.
NR2E3 ag-1 = NR2E3 (human) agonism; Q9Y5X4; inhibition of corepressor binding, % at 4.78 µM; GST-NR2E3/biotin-RetCOR TR-FRET, 1536-well; AID 2300; actives 0.12% (n = 320,000);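 active = percent inhibition above the cutoff of mean plus 3 SD of all tested compounds, set per screening campaign, cut at about 20% in these data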;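 also: 0% = DMSO wells and 100% = biotin wells as full block of FRET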
Target sequence (Q9Y5X4 whole entry, looked up): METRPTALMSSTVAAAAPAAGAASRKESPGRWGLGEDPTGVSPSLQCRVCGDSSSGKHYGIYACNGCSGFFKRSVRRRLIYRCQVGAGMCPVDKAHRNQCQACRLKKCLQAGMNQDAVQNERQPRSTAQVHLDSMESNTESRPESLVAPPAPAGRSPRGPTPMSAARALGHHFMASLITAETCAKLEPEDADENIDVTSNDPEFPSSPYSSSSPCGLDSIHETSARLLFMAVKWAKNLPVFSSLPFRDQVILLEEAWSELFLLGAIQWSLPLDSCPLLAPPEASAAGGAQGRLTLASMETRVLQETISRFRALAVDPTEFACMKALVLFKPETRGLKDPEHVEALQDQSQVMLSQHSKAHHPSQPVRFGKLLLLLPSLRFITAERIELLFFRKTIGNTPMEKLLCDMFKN
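System: GST-tagged NR2E3 plus biotinylated RetCOR corepressor; Buffer or medium: pH 7.5 Tris-based buffer; Probe or stimulus: RetCOR corepressor, biotinylated, 7 nM; Doses: compound at 4.8 µM, single dose; Schedule: 5 h incubation at 4 °C; Technique: time-resolved FRET; Evaluation: percent inhibition of TR-FRET ratio; Replication: one well per compound, singlicate testing.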
PG9 binder = binds the HIV-1 gp120 antibody PG9; actives 0.43% (n = 360,000); inhibition, % at 6.7 µM; AID 624416; TR-FRET gp120-PG9 antibody binding; in the data active = inhibition above about 8.5%
NR2E3 ag-2 = agonists of human NR2E3 nuclear receptor. Q9Y5X4. CHO-S Gal4-NCOR/VP16-NR2E3 two-hybrid, luciferase. inhibition of corepressor binding, % at 3.98 µM. actives 0.35% (n = 360,000). AID 602229;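 active = inhibition above the mean of all tested compounds plus 3 SD, cut at about 70% in these data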;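 also: 0% = DMSO with NR2E3 transfected cells and 100% = cells lacking NR2E3 construct; higher means lower luciferase signal from less NR2E3 corepressor binding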
rCAG binder = molecules binding r(CAG) RNA repeats | r(CAG) RNA repeat, TO-PRO-1 dye displacement fluorescence | inhibition, % at 3 µM | actives 1.3% (n = 370,000);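 active = inhibition above the plate cutoff, the mean of all test compounds on that plate plus 3 SD, cut at about 35% in these data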;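 also: 0% = DMSO alone and 100% = 100 µM mitoxantrone as full dye displacement; higher means more dye released from RNA so lower well fluorescence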
NR1D1 modulator = modulates human Rev-erb alpha binding to DNA; Rev-erbα–FITC-DNA binding, fluorescence polarization, 90 min; P20393; actives 0.79% (n = 370,000); activity, % at 10 µM; AID 1259318;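 active = activity above about 14%, limit read from the data; passing the limit was not always enough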;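 also: 0% = DMSO wells with 35 nM protein and 100% = DMSO wells with 750 nM protein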
NR2E3 ag confirm = confirmation of human NR2E3 agonists; actives 51% (n = 2,300); shares compounds with NR2E3 ag-2; CHO-S mammalian two-hybrid NR2E3-NCOR, luciferase luminescence; inhibition, % at 3.98 µM; AID 624378;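 active = average inhibition above a cutoff equal to the mean inhibition of all tested compounds plus one SD, cut at about 70% in these data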;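 also: 0% = DMSO in NR2E3 cells and 100% = DMSO in cells lacking NR2E3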
VP16 counter = GAL4-VP16 reporter inhibition in NR2E3 agonist counterscreen | AID 624379 | inhibition, % at 3.98 µM | shares compounds with NR2E3 ag-2 | CHO-S GAL4-VP16 luciferase reporter, luminescence | actives 29% (n = 2,300);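 active = mean inhibition above a cutoff equal to the average over all tested compounds plus one standard deviation, cut at about 70% in these data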;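 also: luciferase from a UAS reporter driven by GAL4-VP16 transactivation; 0% = DMSO with VP16-transfected cells and 100% = DMSO with cells lacking VP16; higher means less reporter light so more repression of VP16 activity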
* = called active by the depositor; · = no result shown.

SMILES | NR2E3 ag-1 | PG9 binder | NR2E3 ag-2 | rCAG binder | NR1D1 modulator | NR2E3 ag confirm | VP16 counter
COc1cc(CNCCN(C)C)c(Br)cc1OC1CCCC1 | -1 | 0 | -3 | -5 | -4 | · | ·
COc1ccc(/C=N/N=C2/NC(=O)C(CC(=O)O)S2)cc1OCc1ccccc1Cl (stereo not given) | -1 | 0 | -2 | 22 | -5 | · | ·
CN(Cc1cccc(Cl)c1Cl)C(=O)c1cccc(S(=O)(=O)N2CCN(Cc3ccccc3)CC2)c1 | -1 | -1 | 56 | 2 | -3 | 86* | 59
CC1(C(=O)Nc2ccc3c(c2)OCCO3)CCN1C(=O)Cc1ccc(-c2ccccc2)cc1 (stereo not given) | · | 1 | 57 | 5 | -10 | 56 | 45
COC(=O)C1=C(C)N(Cc2ccccc2C(F)(F)F)C(=NCc2ccc3c(c2)OCO3)NC1c1cccc(F)c1 (stereo not given) | · | -1 | · | 5 | 6 | · | ·
Cc1ccccc1C(=O)Nc1ccc(S(=O)(=O)Nc2onc(C)c2C)cc1 | 0 | -1 | 1 | 5 | -4 | · | ·
Cc1nn(-c2ccccc2Cl)c(Cl)c1/C=N/Nc1nc2ccccc2s1 | -4 | -3 | 52 | 4 | -4 | 77* | 67
COc1ccc(C(=O)CSc2nnc(-c3ccco3)n2C)cc1 | 0 | -2 | -27 | 5 | 1 | · | ·
COc1ccc(C(=O)Nc2ccc(OCC(F)(F)C(F)F)c(C(F)(F)F)c2)cc1OC | 1 | -2 | 20 | 0 | 7 | · | ·
O=C(CN1C(=O)c2ccccc2S1(=O)=O)c1ccc2c(c1)OCCO2 | 2 | 0 | 69 | -4 | 1 | 85* | 66
CCn1cnnc1SCC(=O)Nc1ccccc1C(=O)NC1CC1 | · | 0 | 9 | 0 | 5 | · | ·
O=[N+]([O-])c1ccc(N2CCN(C(=S)Nc3ccc(F)cc3F)CC2)cc1 | 1 | 0 | 74* | 4 | -4 | 73* | 62
O=C(N[C@H](C(=O)N1CCC[C@H]1C(=O)NCCc1ccccc1Cl)C1CCCCC1)c1cccs1 | · | 0 | · | 1 | -2 | · | ·
CN(c1ccccc1)S(=O)(=O)c1ccc(Cl)c(C(=O)NCc2ccccc2CN2CCCC2)c1 | 2 | -1 | -24 | 2 | -3 | · | ·
COc1ccc(NC(=O)N2CCCCCC2)cc1OC | 4 | 0 | 1 | -3 | -2 | · | ·
CCN(CC)S(=O)(=O)c1ccc(NS(=O)(=O)c2ccc(C)c(C)c2)cc1 | -4 | 1 | 18 | 16 | 0 | · | ·
CCC[C@H]1COCCS(=O)(=O)N1Cc1ccc(Br)cc1 | -2 | · | · | · | · | · | ·
CCCC(CC)Sc1nc2c([nH]1)c(=S)n(C)c(=O)n2C (stereo not given) | · | -1 | 78* | 3 | -4 | 22 | -11
CNc1nc2[nH]c(=O)c3c(c2s1)OC(N)=C(C#N)C3c1ccccc1 (stereo not given) | 0 | 1 | 4 | 10 | 0 | · | ·
C[C@@H]1CN([C@@H](C)CO)C(=O)CCCn2cc(nn2)CO[C@H]1CN(C)C(=O)Nc1ccc2c(c1)OCO2 | · | -1 | · | -1 | -6 | · | ·
CC(=NNC(=S)N1CCC1)c1ccccn1 | · | -3 | 75* | 1 | 0 | -2 | 4
COc1cccc(C=Nc2ccc3c(c2)OCCO3)c1O | 1 | · | 74* | · | · | -18 | -24
Cc1ccnc(NC(=O)CCCOc2cc(=O)n(C)c3ccccc23)c1 | 1 | -1 | 58 | 1 | 5 | 73* | 28
Oc1ccc(CCNc2ncnc3ccc(Cl)cc23)cc1 | 1 | 1 | 91* | 2 | -4 | 93* | 87*
O=c1c(Br)ccc(Br)cc1Br | · | 0 | 71* | 3 | 2 | 100* | 46
SMILES | NR2E3 ag-1 | PG9 binder | NR2E3 ag-2 | rCAG binder | NR1D1 modulator | NR2E3 ag confirm | VP16 counter
CN(CC(=O)Nc1ccccc1Cl)C(=O)c1cccc(S(=O)(=O)N2CCN(c3ccc(F)cc3)CC2)c1 | -2 | 0 | 94* | 3 | 0 | 73* | 50
Cc1c(CC(=O)O)c(=O)oc2cc(OCc3nn[nH]n3)ccc12 | 1 | 1 | -8 | 0 | 8 | · | ·
C[C@@H](C(=O)Nc1ccc2c(c1)OCCO2)n1c(=O)[nH]c2ccccc2c1=O | -5 | 0 | 61 | 3 | 0 | 42 | 2
COc1ccc(-c2coc3c(C(=O)NCc4ccc(OC)c(OC)c4)cccc23)c(C)c1 | · | -1 | 91* | 7 | -6 | 95* | 82*
Cc1nc(NC(=O)CC(C)C)sc1-c1csc(Nc2ccc(Cl)cc2Cl)n1 | -3 | -3 | -1 | 29 | -7 | · | ·
O=C(CN1C(=O)C(c2ccc(F)cc2)=NC12CCCC2)Nc1ccc(F)cc1 | 5 | -1 | 75* | 3 | 0 | 73* | 54
CC(=O)c1cccc(NS(=O)(=O)c2ccc(-c3cnc(C4CC4)o3)cc2)c1 | 1 | -1 | 101* | 10 | 0 | 95* | 82*
N#C/C(=C\c1ccc(Sc2nc3ccccc3[nH]2)o1)c1ccccc1 | -2 | -3 | 73* | 6 | 1 | 82* | 56
CCCCN(C(=O)C1CC(=O)N(CCc2ccc(OC)c(OC)c2)C1)c1c(N)n(CCCC)c(=O)[nH]c1=O (stereo not given) | 1 | -1 | 27 | -4 | -5 | · | ·
CCCN(C(=O)CSc1nnc2ccccn12)C1CCS(=O)(=O)C1 (stereo not given) | -2 | 1 | 24 | 4 | 5 | · | ·
COc1ccc(CC(=O)Nc2ccc(S(=O)(=O)Nc3cc(C)on3)cc2)cc1OC | -1 | -1 | 1 | 5 | 7 | · | ·
CNC(=S)N/N=C/c1c(C)nn(-c2ccccc2)c1Cl | 1 | 1 | -44 | 4 | 20 | · | ·
CCc1cccc(NS(=O)(=O)c2ccc3c(c2)NC(=O)C(C)S3)c1 (stereo not given) | 2 | -2 | 48 | 7 | 0 | 66 | 57
COc1cccc(-c2nc(CS(=O)(=O)CC(=O)Nc3ccccc3C)c(C)o2)c1 | 1 | 3 | -5 | 2 | 1 | · | ·
Cc1cc2sc3ccc(C#CC4(O)CCCCC4)cc3c(=O)c2cc1C | 5 | -3 | 60 | 8 | -1 | 86* | 36
CCOC(=O)[C@@H]1[C@H]2COc3cc(OC)ccc3[C@H]2N2C(=O)N(c3ccc(C)cc3)C(=O)[C@]12C | · | 2 | -2 | -3 | 3 | · | ·
CCOC(=O)C1=CCC(c2ccccc2)N(S(=O)(=O)c2ccc(C)cc2)[C@H]1CC (stereo not given in full) | · | 4 | · | 4 | 0 | · | ·
CC(C)OC(=O)NCCOC(=O)Nc1ccc(Cl)c(Cl)c1 | -1 | 0 | 64 | -3 | -3 | 92* | 74*
Cc1csc2c(N3CCN(C(=S)Nc4ccc(F)cc4F)CC3)ncnc12 | 3 | 1 | 90* | -2 | -4 | 97* | 88*
Cc1cc(C)cc(NC(=S)N(Cc2cccc(Br)c2)CC2CCC(C(=O)O)CC2)c1 (stereo not given) | 5 | -2 | -13 | 7 | 2 | · | ·
COc1cccc(CN(C)C(=O)c2cc(COc3ccc4ncccc4c3)on2)c1 | 1 | 0 | 79* | -8 | -3 | 97* | 88*
